The data set can be described thus: Toxicity liver stage against HepG2, at 10uM. In kind it is cell-based. Set-up: test concentration 10 uM, cell line HepG2-A16-CD81EGFP. As to conditions: human, HepG2-A16-CD81EGFP cells; read-out: INHIBITION
The method, boiled down: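 Uninfected HepG2-A16-CD81EGFP cells, 3 × 10^3 per well, 1536-well, plated on prespotted compound at 10 μM final, parasite-free screening media added to match infected plates; puromycin 10 μM positive, DMSO 0.5% negative; run in parallel with 48 h PbLuc assay at 37 °C, 5% CO2; viability by CellTiter-Glo luminescence, normalized to controls.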
`O=C(O)C1CCCN1c1nc(-c2ccc(Cl)cc2)cc(C(F)(F)F)n1` (configuration not stated): the cytotoxicity at 10 µM turned out to be 30.1%. For `Cc1nn(C)cc1CNCc1ccc(N(C)C)cc1` the value was -11.9%.

Turning to `CNCCc1nc2cc(Cl)ccc2[nH]1`, the cytotoxicity at 10 µM came out at 21.2%.

Regarding `c1csc(CN2CCc3onc(Cn4cccc4)c3C2)c1`, the cytotoxicity at 10 µM amounted to 6.59%. The same measure for `O=C(CC1CCN(CCc2ccccc2)CC1)N1CCCOCC1`: -2.38%. For `c1ccc(-c2cc(CC3(NCc4ncc[nH]4)COC3)no2)cc1` the value was 2.05%; for `Fc1cnc(N2C[C@H]3CN(Cc4cccc(F)c4)C[C@H]3C2)nc1`, 10.4%; for `Fc1ccccc1CC1CCN(Cc2ccccn2)CC1`, 2.25%. For `Cn1ncc2c(=O)[nH]c(CN(Cc3cccc(F)c3)C3CC3)nc21` the value was -13.1%; for `CCc1nc(NCCCOC)c2c(n1)c(C)nn2C`, 2.92%.

For the compound `c1ccc(OCCN2CCc3c(ncn3C3CC3)C2)cc1`, the cytotoxicity at 10 µM was -10.3%.

Turning to `CC[C@@H](C)[C@@H](N)C(=O)Nc1cccc(-c2cnc(NCCO)nc2)c1`, the cytotoxicity at 10 µM was -3.08%. On to `CSCCC(=O)N1CCC(c2nccn2CCN(C)C)CC1`, for which the cytotoxicity at 10 µM is -4.17%.

With `CN1CCN(CCCNC(=O)c2nc3ccccc3c(=O)[nH]2)CC1`, the cytotoxicity at 10 µM was -5.46%.

As to `O=C1[C@@H]2CCN(Cc3ccoc3)C[C@@H]2OCCN1c1ccccc1`, the cytotoxicity at 10 µM was -0.928%.

Take `Cc1noc(C)c1CN1CCOC2(CCCN(c3nncs3)C2)C1` (configuration not stated): the cytotoxicity at 10 µM was -2.82%.

For the compound `O=C(O)C1(Cc2ccc(F)cc2)CCCN(Cc2ccncc2)C1` (configuration not stated), the cytotoxicity at 10 µM was -0.566%. For `CCn1cncc1C1CC(=O)Nc2c1c(C)nn2C` (configuration not stated) the value was -0.557%; for `CCc1c(C)nc2cc(C3CCN(CCc4ccccc4)C3)nn2c1O` (configuration not stated), -20.1%; for `CCCC1(CO)CCCN(C(=O)CNC(N)=O)C1` (configuration not stated), 0.83%. Take `O=C1NC(c2cnc(C3CCC3)s2)Nc2ccccc21` (configuration not stated): the cytotoxicity at 10 µM is -3.95%.

On to `CCCS(=O)(=O)N1CCn2cc(CNc3ccccn3)nc2C1`, for which the cytotoxicity at 10 µM was determined as 9.1%. Take `NC1CCCCN(Cc2cc(-c3ccccc3OC(F)(F)F)no2)C1` (configuration not stated): the cytotoxicity at 10 µM was -4.52%. The same measure for `Cn1nccc1C1CCN(CC(=O)NCC2CC2)CC1`: -9.38%; for `CC(=O)N1CCCCC[C@@H]2[C@@H]1[C@H](c1cccc(F)c1)CN2CCC(N)=O`: -1.08%. For `COc1ncccc1NC(=O)NC1CCCN(c2ncccn2)C1` (configuration not stated) the value was -28.8%; for `O=S(=O)(NCC(O)c1ccc2c(c1)CCO2)c1ccccc1F` (configuration not stated), -8.25%; for `CN1CCC(Cc2cc(N(C)C)ncn2)C1` (configuration not stated), 3.19%. Consider `NC(=O)c1cccc(C(=O)N2CCCC(n3ccnc3)C2)c1` (configuration not stated), for which the cytotoxicity at 10 µM is -14%.

Take `N#Cc1ccc(NCCC2CCN(CC(F)(F)F)CC2)nc1`: the cytotoxicity at 10 µM turned out to be 5.92%. For `Cc1noc(C)c1CCCNc1cnccn1` the value was 10.2%; for `CN(C)C(=O)CN1CCN(C(=O)Cc2csc(-c3ncccn3)n2)CC1`, -8.52%. For `CCOCc1ccc(NCc2cnc(N3CCN(C)CC3)nc2)cc1` the value was 12.1%; for `O=C(OCc1ccccc1)c1cccc(NC(=O)C2COCCO2)c1` (configuration not stated), -0.488%; for `COCCN(Cc1ccoc1)C(=O)c1ccccc1Cl`, 9.12%.

In the case of `CCCc1nc(CN2CCN(C(C)c3nc(C4CC4)no3)CC2)no1` (configuration not stated), the cytotoxicity at 10 µM was -8.14%.

Take `CCC[C@H]1CN(C2CCOCC2)C[C@@H]1NC(=O)CCc1cnccn1`: the cytotoxicity at 10 µM worked out at 3.12%. For `CC1CN(CC(=O)N2CCOCC2)CCN1Cc1nccn1C` (configuration not stated) the value was -15.6%; for `CSCC(C)(O)CNC(=O)c1ccc(Br)cc1C` (configuration not stated), 1.57%. For `CCNC(=O)N1CC[C@H]2CC(=O)N(C3CCCCC3)CC[C@H]2C1` the value was -1.08%; for `COCCNC(=O)c1ccccc1-n1cc(CN)cn1`, -23.6%; for `Cc1cc(C)c(CNC(=O)N(C)Cc2cccc(F)c2)c(=O)[nH]1`, -1.62%. For `Cc1cc(S(=O)(=O)N2CCC(S(C)(=O)=O)CC2)ccc1F` the value was 6.25%; for `O=C(CN1CCN(c2nccs2)CC1)Nc1cccnc1`, -4.23%; for `O=C(c1ccco1)N1C[C@H]2CCCN(Cc3ccc(F)cc3)[C@H]2C1`, 0.255%. On to `CC(NCc1cnc(C2CCC2)s1)c1cccc(-n2cccn2)c1` (configuration not stated), for which the cytotoxicity at 10 µM is 2.34%.

Regarding `Cc1nn(C)c2nc(N3CCC(C(O)Cc4ccccc4)CC3)sc12` (configuration not stated), the cytotoxicity at 10 µM stood at 28.2%. The same measure for `CC(=O)N1CCC2(C1)CN(S(=O)(=O)c1ccccc1)C2`: 3.82%; for `COc1ccc(CNCc2cc(Br)c3c(c2)OCO3)cc1`: 12.1%; for `CC(Cn1cccn1)NC(=O)N1CCCN(Cc2cccs2)CC1` (configuration not stated): -13.5%. For `COc1cc(N2CCC3(CC2)CN(C)C(=O)CO3)ncn1` the value was 6.5%. As to `O=C(NC1CC1)[C@@H]1CCO[C@@H]2CCN(C3CCOCC3)C[C@@H]21`, the cytotoxicity at 10 µM is -9.87%. Turning to `CCNC(=O)NC(=O)CN1CCOC(c2ccc(Br)cc2)C1` (configuration not stated), the cytotoxicity at 10 µM came to 2.08%.

`O=C1CCCN1Cc1nnc2n1CCCN(Cc1ccco1)C2`: the cytotoxicity at 10 µM worked out at 3.24%. For `OCCC1CN(c2ncnc3[nH]cnc23)CCN1Cc1ccccc1` (configuration not stated) the value was 11.9%.

In the case of `Cc1csc(NC(=O)Cn2nc(C)ccc2=O)n1`, the cytotoxicity at 10 µM was -5.7%.

Take `CCc1nc(CN2CCCN(C(=O)C3CCC3)CC2)cs1`: the cytotoxicity at 10 µM was 5.41%. For `CNc1cc(C)nc(NC2CCCN(C3Cc4ccccc4C3)C2)n1` (configuration not stated) the value was 0.403%; for `CC(C#N)CNC(=O)Nc1ccc(Br)cc1` (configuration not stated), 1.44%; for `CC(=O)Nc1ccc(CCC2(NC(=O)C3CC3)CCCCC2)cn1`, 13.4%. The same measure for `NC(=O)CN1CCCN(C(=O)CCOc2ccccc2Cl)CC1`: -6.73%; for `Cc1cnc(CN(Cc2ccccc2)CC(O)c2cccs2)cn1` (configuration not stated): -15.4%; for `CC(C)C(=O)NCc1cccc(N2CCCCC2=O)c1`: -1.73%. Turning to `CCN(CC)S(=O)(=O)c1ccc(OC)c(NC(=O)CSC)c1`, the cytotoxicity at 10 µM was -10%.

On to `COc1cccc(Cn2cc(N3C(=O)CCC3=O)cn2)c1`, for which the cytotoxicity at 10 µM was -2.75%. In the case of `Cc1noc(C)c1CCC(=O)N1CCCC(n2ccnc2C)C1` (configuration not stated), the cytotoxicity at 10 µM was determined as 10.9%. The same measure for `NC(=O)CN(C(=O)c1cccc(C(F)(F)F)c1)C1CCCC1`: -0.296%; for `CCNC(=O)[C@@H]1C[C@H](N)CN1c1cc(CC)nc(N(C)C)n1`: -3.08%; for `CCOc1ccc(C(=O)N(C)C)cc1NC(=O)c1ccsc1`: -0.12%. The same measure for `CC(=O)N1CC(Cc2nccc3ccn(C)c23)C1`: 0.668%; for `CC(C)(C)CN[C@@H]1CO[C@H](CNC(=O)c2ccncc2)[C@H]1O`: -2.5%; for `CCN(Cc1cccc(F)c1)Cn1nc(C)c2c(C)onc2c1=O`: -3.54%.
